From article PMC6427685 (Journal of Enzyme Inhibition and Medicinal Chemistry, 2019)
Where two headings read alike, the source gives them in different places.

Legend:
[1] = target: Recombinant M. tuberculosis MbtI (Mycobacterium tuberculosis, UniProt P9WFX1); experiment: biochemical; conditions: for remaining activity at 100 µM: pH 7.5, read-out: Residual activity at 100 µM (%)
[2] = Cell viability assay; format: cell-based; conditions: human, MRC5 human fibroblast lung cells
Summary of the method: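 MRC5 human lung fibroblasts were kept at 37 °C in humidified 5% CO2 and seeded in 96-well plates. The next day, vehicle or test compound was added at 200 to 0.01 µM.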

Recombinant M. tuberculosis MbtI, sequence (P9WFX1 whole entry): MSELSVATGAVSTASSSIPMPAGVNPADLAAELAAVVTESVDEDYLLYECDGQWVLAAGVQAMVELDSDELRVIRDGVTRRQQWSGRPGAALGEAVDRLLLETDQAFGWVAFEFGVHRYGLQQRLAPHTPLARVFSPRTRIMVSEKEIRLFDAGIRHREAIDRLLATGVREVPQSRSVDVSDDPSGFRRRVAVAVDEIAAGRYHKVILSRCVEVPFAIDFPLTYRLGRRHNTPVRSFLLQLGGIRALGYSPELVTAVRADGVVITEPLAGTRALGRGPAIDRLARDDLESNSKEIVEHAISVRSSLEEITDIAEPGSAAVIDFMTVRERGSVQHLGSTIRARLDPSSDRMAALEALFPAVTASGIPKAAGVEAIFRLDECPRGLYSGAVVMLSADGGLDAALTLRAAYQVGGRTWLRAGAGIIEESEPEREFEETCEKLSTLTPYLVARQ

SMILES: O=C(O)c1ccc(-c2ccc(C(F)(F)F)cc2Br)o1 [1c]
- remaining activity at 100 µM [1]: 38 ± 3.7%

SMILES: O=C(O)c1ccc(-c2ccc(C(F)(F)F)cc2O)o1 [1d]
- IC50 [1]: 35.9 ± 10.3 µM
- remaining activity at 100 µM [1]: 16.8 ± 2.7%

SMILES: O=C(O)c1ccc(-c2ccc([N+](=O)[O-])cc2Br)o1 [1j]
- remaining activity at 100 µM [1]: 32.1 ± 2.4%

SMILES: Cc1cc([N+](=O)[O-])ccc1-c1ccc(C(=O)O)o1 [1m]
- IC50 [1]: 28.5 ± 1.5 µM
- remaining activity at 100 µM [1]: 13.2 ± 5.8%

SMILES: O=C(O)c1ccc(-c2ccc(C(F)(F)F)cc2F)o1 [1b]
- IC50 [1]: 27.6 ± 7.3 µM
- remaining activity at 100 µM [1]: 6.1 ± 1.1%

SMILES: O=C(O)c1ccc(-c2ccc([N+](=O)[O-])cc2F)o1 [1k]
- remaining activity at 100 µM [1]: 26.4 ± 4.8%

SMILES: Nc1cc([N+](=O)[O-])ccc1-c1ccc(C(=O)O)o1 [1n]
- IC50 [1]: 24.2 ± 5.4 µM
- remaining activity at 100 µM [1]: 13.5 ± 3.8%

SMILES: N#Cc1cc(C(F)(F)F)ccc1-c1ccc(C(=O)O)o1 [1g, 5-(2-cyano-4-(trifluoromethyl)phenyl)furan-2-carboxylic acid]
- IC50 [1]: 18.5 ± 3.2 µM
- remaining activity at 100 µM [1]: 5.7 ± 1.5%

SMILES: Cc1cc(C(F)(F)F)ccc1-c1ccc(C(=O)O)o1 [1e]
- IC50 [1]: 31.5 ± 9.6 µM
- remaining activity at 100 µM [1]: 19.3 ± 2.2%

SMILES: O=C(O)c1ccc(-c2ccc([N+](=O)[O-])cc2O)o1 [1l]
- IC50 [1]: 29.8 ± 4.2 µM
- remaining activity at 100 µM [1]: 13.9 ± 4%

SMILES: O=C(O)c1ccc(-c2ccc([N+](=O)[O-])cc2C(F)(F)F)o1 [1p]
- remaining activity at 100 µM [1]: 25.1 ± 3.7%
- IC50 at 96 h [2]: > 100 µM

SMILES: N#Cc1cc([N+](=O)[O-])ccc1-c1ccc(C(=O)O)o1 [1o, 5-(2-cyano-4-nitro-phenyl)furan-2-carboxylate]
- Residual activity at 100 µM (%) ([1]; compound at 100 µM, 50 µM chorismic acid, 37 °C, pH 7.5): 5.0 ± 1.9%
- IC50 ([1]; read-out: MbtI IC50): 24.4 ± 5.9 µM

SMILES: Nc1cc(C(F)(F)F)ccc1-c1ccc(C(=O)O)o1 [1f]
- IC50 [1]: 34.6 ± 10.9 µM
- remaining activity at 100 µM [1]: 13.1 ± 2.4%
